Calls of active or inactive are those of the source. No cut-off for these calls is given here.
Legend:
[1] = target: Tyrosine-protein kinase ABL2 (Homo sapiens) (UniProt P42684); experiment: Inhibition of ABL2 (unknown origin) assessed as remaining activity at 1 uM by Kinome scan method relative to control
How it was run: (§1)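 Active-site-dependent competition-binding (KINOMEscan) panel of 468 kinases, test compound at 1 μM (from a 10 mM DMSO stock). Read-out is ctrl% = (test signal − positive control signal)/(negative control signal − positive control signal) × 100. DMSO is the negative control (100%) and a control compound is the positive control (0%). Lower ctrl% means tighter binding.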

[2] = target: Activin receptor type-1 (Homo sapiens) (UniProt Q04771); experiment: Inhibition of ACVR1 (unknown origin) assessed as remaining activity at 1 uM by Kinome scan method relative to control; how it was run: as §1
[3] = target: 5'-AMP-activated protein kinase catalytic subunit alpha-2 (Homo sapiens) (UniProt P54646); experiment: Inhibition of AMPK-alpha2 (unknown origin) assessed as remaining activity at 1 uM by Kinome scan method relative to control; how it was run: as §1
Sequence of 5'-AMP-activated protein kinase catalytic subunit alpha-2 (Homo sapiens) (P54646 whole entry, looked up): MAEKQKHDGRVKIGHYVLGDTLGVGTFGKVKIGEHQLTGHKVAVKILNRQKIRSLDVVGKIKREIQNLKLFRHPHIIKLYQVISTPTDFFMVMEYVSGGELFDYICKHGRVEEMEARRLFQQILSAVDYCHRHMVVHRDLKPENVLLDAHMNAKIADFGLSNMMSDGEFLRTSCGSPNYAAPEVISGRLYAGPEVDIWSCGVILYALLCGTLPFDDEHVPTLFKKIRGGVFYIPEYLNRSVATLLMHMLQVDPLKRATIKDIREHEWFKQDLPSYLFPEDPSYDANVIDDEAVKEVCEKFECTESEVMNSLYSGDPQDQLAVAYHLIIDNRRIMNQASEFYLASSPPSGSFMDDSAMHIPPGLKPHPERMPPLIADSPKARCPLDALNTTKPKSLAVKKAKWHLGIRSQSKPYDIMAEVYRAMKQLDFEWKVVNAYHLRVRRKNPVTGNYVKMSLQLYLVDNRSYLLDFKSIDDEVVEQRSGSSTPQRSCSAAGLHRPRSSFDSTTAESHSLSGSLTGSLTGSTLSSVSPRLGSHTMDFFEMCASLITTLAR

[4] = target: Mitogen-activated protein kinase kinase kinase 5 (Homo sapiens) (UniProt Q99683); experiment: Inhibition of ASK1 (unknown origin) assessed as remaining activity at 1 uM by Kinome scan method relative to control; how it was run: as §1
[5] = target: Mitogen-activated protein kinase kinase kinase 6 (Homo sapiens) (UniProt O95382); experiment: Inhibition of ASK2 (unknown origin) assessed as remaining activity at 1 uM by Kinome scan method relative to control; how it was run: as §1
[6] = target: Cyclin-dependent kinase 4/cyclin D1 (Homo sapiens) (UniProt P11802+P24385); experiment: Inhibition of CDK4/cyclinD1 (unknown origin) assessed as remaining activity at 1 uM by Kinome scan method relative to control; format: protein-complex assay
How it was run: (§2)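 Active-site-dependent competition-binding profiling (KINOMEscan) at 1 μM against a 468-kinase panel; compound supplied from a 10 mM DMSO stock. Read-out is ctrl% = (test signal − positive control signal)/(negative control signal − positive control signal) × 100. DMSO is the negative control (100%) and a control compound the positive control (0%). Lower ctrl% means tighter binding.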

[7] = target: Cyclin-dependent kinase 9 (Homo sapiens) (UniProt P50750); experiment: Inhibition of CDK9 (unknown origin) assessed as remaining activity at 1 uM by Kinome scan method relative to control; how it was run: as §2
[8] = target: Casein kinase I isoform gamma-1 (Homo sapiens) (UniProt Q9HCP0); experiment: Inhibition of CSNK1G1 (unknown origin) assessed as remaining activity at 1 uM by Kinome scan method relative to control; how it was run: as §2
[9] = target: Casein kinase II subunit alpha' (Homo sapiens) (UniProt P19784); experiment: Inhibition of CSNK2A2 (unknown origin) assessed as remaining activity at 1 uM by Kinome scan method relative to control; how it was run: as §2
Sequence of Casein kinase II subunit alpha' (Homo sapiens) (P19784 whole entry, looked up): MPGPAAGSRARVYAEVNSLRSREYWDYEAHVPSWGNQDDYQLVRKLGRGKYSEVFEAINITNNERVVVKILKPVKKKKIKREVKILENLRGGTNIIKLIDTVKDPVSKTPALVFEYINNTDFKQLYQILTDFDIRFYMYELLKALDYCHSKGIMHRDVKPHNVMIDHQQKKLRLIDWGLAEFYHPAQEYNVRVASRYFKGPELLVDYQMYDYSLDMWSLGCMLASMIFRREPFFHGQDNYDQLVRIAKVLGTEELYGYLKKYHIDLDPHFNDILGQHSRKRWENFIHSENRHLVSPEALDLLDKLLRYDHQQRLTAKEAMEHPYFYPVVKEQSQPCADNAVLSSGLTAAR

[10] = system: Epidermal growth factor receptor (Homo sapiens), P00533 [UNDEFINED MUTATION]; experiment: Inhibition of EGFR L747-E749del/A750P mutant (unknown origin) assessed as remaining activity at 1 uM by Kinome scan method relative to control
Sequence of Epidermal growth factor receptor (Homo sapiens), P00533 [UNDEFINED MUTATION] (P00533 whole entry, looked up, stated change not applied): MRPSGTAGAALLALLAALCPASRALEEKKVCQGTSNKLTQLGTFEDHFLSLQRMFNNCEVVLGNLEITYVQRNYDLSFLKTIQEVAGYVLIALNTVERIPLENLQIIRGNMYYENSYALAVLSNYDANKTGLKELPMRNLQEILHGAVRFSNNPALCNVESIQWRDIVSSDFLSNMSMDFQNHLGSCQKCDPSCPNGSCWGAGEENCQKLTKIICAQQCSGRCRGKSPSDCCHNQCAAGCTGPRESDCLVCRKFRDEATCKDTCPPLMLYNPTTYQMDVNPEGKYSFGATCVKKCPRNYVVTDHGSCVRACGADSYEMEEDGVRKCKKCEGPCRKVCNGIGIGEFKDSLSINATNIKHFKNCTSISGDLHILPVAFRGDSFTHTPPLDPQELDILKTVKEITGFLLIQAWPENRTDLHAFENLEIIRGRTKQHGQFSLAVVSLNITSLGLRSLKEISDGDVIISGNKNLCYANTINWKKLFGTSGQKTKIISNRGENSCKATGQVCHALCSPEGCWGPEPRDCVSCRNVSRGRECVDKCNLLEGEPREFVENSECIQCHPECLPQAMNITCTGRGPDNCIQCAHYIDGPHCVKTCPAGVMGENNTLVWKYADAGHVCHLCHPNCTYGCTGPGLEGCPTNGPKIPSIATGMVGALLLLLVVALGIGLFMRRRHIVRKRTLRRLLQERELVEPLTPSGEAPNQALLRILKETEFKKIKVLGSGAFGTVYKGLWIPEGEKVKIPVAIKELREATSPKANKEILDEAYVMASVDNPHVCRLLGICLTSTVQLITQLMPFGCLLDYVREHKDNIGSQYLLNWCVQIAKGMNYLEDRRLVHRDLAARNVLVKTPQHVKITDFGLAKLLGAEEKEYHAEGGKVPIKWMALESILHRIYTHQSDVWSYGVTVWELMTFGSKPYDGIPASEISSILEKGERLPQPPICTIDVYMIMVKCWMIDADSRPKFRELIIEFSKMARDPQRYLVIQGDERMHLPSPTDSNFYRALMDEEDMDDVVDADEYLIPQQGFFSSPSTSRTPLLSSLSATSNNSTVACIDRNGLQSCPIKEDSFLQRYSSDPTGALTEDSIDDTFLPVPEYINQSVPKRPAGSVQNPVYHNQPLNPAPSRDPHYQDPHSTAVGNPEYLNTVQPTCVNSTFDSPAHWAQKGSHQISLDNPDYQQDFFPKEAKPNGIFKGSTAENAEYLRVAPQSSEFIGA

[11] = system: Epidermal growth factor receptor (Homo sapiens), P00533 [UNDEFINED MUTATION]; experiment: Inhibition of EGFR S752-I759del mutant (unknown origin) assessed as remaining activity at 1 uM by Kinome scan method relative to control
[12] = target: Ephrin type-B receptor 3 (Homo sapiens) (UniProt P54753); experiment: Inhibition of EPHB3 (unknown origin) assessed as remaining activity at 1 uM by Kinome scan method relative to control
[13] = target: Homeodomain-interacting protein kinase 2 (Homo sapiens) (UniProt Q9H2X6); experiment: Inhibition of HIPK2 (unknown origin) assessed as remaining activity at 1 uM by Kinome scan method relative to control
[14] = target: Tyrosine-protein kinase JAK1 (Homo sapiens, UniProt P23458); experiment: Inhibition of JAK1 JH2 domain (unknown origin) assessed as remaining activity at 1 uM by Kinome scan method relative to control
Sequence of Tyrosine-protein kinase JAK1 (P23458 whole entry, the tested form may be a part): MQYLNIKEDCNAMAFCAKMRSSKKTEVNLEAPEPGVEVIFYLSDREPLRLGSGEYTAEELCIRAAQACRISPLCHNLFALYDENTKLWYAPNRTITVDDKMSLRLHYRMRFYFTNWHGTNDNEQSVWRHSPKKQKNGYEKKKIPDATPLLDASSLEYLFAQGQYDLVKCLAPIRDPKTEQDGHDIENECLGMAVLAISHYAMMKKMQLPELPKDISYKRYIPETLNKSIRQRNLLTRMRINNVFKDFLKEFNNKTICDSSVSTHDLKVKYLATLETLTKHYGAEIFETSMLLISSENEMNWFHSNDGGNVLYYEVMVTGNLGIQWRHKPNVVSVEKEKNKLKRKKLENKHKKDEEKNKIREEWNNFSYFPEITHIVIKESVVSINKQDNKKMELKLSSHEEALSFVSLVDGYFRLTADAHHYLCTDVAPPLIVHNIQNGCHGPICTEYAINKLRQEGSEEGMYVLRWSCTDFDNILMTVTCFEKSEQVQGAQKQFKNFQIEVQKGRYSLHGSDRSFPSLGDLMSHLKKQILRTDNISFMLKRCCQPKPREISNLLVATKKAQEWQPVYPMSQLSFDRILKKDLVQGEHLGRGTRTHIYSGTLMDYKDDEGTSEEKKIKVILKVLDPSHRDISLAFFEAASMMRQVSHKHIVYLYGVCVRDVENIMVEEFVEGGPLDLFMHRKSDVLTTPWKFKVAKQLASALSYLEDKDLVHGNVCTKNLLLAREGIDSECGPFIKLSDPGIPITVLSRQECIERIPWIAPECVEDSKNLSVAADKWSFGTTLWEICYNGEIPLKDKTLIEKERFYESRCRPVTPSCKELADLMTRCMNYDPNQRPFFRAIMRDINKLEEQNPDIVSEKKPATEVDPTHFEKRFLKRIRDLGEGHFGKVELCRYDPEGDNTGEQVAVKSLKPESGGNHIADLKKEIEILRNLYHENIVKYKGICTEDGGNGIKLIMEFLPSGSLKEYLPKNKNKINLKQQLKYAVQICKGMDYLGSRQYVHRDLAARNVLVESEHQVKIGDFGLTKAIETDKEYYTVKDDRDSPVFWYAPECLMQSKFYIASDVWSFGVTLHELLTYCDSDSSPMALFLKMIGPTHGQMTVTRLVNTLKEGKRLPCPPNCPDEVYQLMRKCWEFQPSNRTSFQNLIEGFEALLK

[15] = system: Hepatocyte growth factor receptor (Homo sapiens), P08581 [M1250T]; experiment: Inhibition of MET M1250T mutant (unknown origin) assessed as remaining activity at 1 uM by Kinome scan method relative to control
[16] = target: Dual specificity mitogen-activated protein kinase kinase 7 (Homo sapiens) (UniProt O14733); experiment: Inhibition of MKK7 (unknown origin) assessed as remaining activity at 1 uM by Kinome scan method relative to control
[17] = target: Phosphatidylinositol 4,5-bisphosphate 3-kinase catalytic subunit alpha isoform (Homo sapiens) (UniProt P42336); experiment: Inhibition of PIK3CA (unknown origin) assessed as remaining activity at 1 uM by Kinome scan method relative to control
[18] = target: Serine/threonine-protein kinase PLK1 (Homo sapiens) (UniProt P53350); experiment: Inhibition of PLK1 (unknown origin) assessed as remaining activity at 1 uM by Kinome scan method relative to control
Sequence of Serine/threonine-protein kinase PLK1 (Homo sapiens) (P53350 whole entry): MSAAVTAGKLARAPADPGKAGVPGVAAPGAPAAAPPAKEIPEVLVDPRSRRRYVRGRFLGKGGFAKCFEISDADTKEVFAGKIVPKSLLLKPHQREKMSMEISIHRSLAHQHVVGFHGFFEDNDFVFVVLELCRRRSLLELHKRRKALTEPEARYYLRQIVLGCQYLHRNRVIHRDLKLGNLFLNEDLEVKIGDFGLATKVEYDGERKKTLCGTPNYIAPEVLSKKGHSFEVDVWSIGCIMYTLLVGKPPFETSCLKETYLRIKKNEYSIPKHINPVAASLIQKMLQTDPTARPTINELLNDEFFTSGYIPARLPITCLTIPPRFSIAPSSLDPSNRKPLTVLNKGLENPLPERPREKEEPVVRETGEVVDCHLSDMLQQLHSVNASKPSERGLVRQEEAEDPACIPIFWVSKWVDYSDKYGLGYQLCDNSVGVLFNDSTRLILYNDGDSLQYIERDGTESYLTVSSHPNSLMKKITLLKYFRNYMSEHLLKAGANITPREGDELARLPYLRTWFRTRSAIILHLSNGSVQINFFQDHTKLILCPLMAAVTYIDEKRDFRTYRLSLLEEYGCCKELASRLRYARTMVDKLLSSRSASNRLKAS

[19] = target: Proto-oncogene tyrosine-protein kinase receptor Ret (Homo sapiens) (UniProt P07949); experiment: Inhibition of RET (unknown origin) assessed as remaining activity at 1 uM by Kinome scan method relative to control
[20] = target: Ribosomal protein S6 kinase alpha-1 (Homo sapiens) (UniProt Q15418); experiment: Inhibition of N-terminal kinase domain RSK1 (unknown origin) assessed as remaining activity at 1 uM by Kinome scan method relative to control
[21] = target: TGF-beta receptor type-2 (Homo sapiens) (UniProt P37173); experiment: Inhibition of TGFBR2 (unknown origin) assessed as remaining activity at 1 uM by Kinome scan method relative to control
[22] = target: Testis-specific serine/threonine-protein kinase 1 (Homo sapiens) (UniProt Q9BXA7); experiment: Inhibition of TSSK1B (unknown origin) assessed as remaining activity at 1 uM by Kinome scan method relative to control
[23] = target: Testis-specific serine/threonine-protein kinase 3 (Homo sapiens) (UniProt Q96PN8); experiment: Inhibition of TSSK3 (unknown origin) assessed as remaining activity at 1 uM by Kinome scan method relative to control
Sequence of Testis-specific serine/threonine-protein kinase 3 (Homo sapiens) (Q96PN8 whole entry): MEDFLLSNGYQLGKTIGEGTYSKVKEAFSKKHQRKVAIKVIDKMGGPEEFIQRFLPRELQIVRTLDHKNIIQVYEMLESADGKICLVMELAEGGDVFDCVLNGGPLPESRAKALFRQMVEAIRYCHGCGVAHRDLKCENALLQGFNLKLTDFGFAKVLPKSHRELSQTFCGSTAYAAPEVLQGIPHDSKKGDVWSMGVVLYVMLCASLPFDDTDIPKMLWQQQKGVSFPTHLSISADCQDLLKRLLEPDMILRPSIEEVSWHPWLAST

[24] = target: Serine/threonine-protein kinase ULK2 (Homo sapiens) (UniProt Q8IYT8); experiment: Inhibition of ULK2 (unknown origin) assessed as remaining activity at 1 uM by Kinome scan method relative to control
[25] = target: Mitogen-activated protein kinase kinase kinase 19 (Homo sapiens) (UniProt Q56UN5); experiment: Inhibition of YSK4 (unknown origin) assessed as remaining activity at 1 uM by Kinome scan method relative to control
[26] = target: Mitogen-activated protein kinase kinase kinase 2 (Homo sapiens, UniProt Q9Y2U5); experiment: Binding affinity to MAP3K2 (unknown origin) assessed as dissociation constant
[27] = target: Mitogen-activated protein kinase kinase kinase 3 (Homo sapiens, UniProt Q99759); experiment: Binding affinity to MAP3K3 (unknown origin) assessed as dissociation constant
Sequence of Mitogen-activated protein kinase kinase kinase 3 (Q99759 whole entry): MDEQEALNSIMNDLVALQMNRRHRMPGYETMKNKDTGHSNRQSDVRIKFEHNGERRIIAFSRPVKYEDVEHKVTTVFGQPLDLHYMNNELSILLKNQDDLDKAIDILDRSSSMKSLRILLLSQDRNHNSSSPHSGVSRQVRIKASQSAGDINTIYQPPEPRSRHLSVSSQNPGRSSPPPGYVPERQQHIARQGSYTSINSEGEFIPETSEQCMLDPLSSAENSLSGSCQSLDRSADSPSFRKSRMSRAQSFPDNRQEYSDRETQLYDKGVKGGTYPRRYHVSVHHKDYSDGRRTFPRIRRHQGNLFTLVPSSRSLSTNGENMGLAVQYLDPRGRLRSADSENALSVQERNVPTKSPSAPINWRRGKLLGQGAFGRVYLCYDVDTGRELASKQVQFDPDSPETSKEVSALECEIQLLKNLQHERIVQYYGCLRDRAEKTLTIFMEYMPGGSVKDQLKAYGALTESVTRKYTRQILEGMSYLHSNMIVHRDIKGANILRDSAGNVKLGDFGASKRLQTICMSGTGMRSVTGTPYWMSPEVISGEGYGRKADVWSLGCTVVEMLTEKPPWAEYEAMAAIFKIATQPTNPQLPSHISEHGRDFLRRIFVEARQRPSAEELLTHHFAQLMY

[28] = target: Serine/threonine-protein kinase 24 (Homo sapiens, UniProt Q9Y6E0); experiment: Inhibition of MST3 (unknown origin) in presence of ATP by enzymatic assay
Mus musculus = experiment: In vivo inhibition of MST1/2 in mouse assessed as block in MOB1 phosphorylation level at 1 mg/kg, ip administration by immunoblot analysis; format: functional, organism-based
How it was run: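 Wild-type mice received escalating intraperitoneal doses, and livers were collected 3 h later. Liver lysates were immunoblotted for p-MOB1 and quantified relative to controls. Means ± SD, n = 3, Student's t test.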

## CN1C(=O)c2sccc2N(C)c2nc(Nc3ccc(S(N)(=O)=O)cc3)ncc21
[1]
  Activity: 96%
[2]
  Activity: 91%
[3]
  Activity: 100%
[4]
  Activity: 100%
[5]
  Activity: 84%
[6]
  Activity: 93%
[7]
  Activity: 84%
[8]
  Activity: 79%
[9]
  Activity: 97%
[10]
  Activity: 100%
[11]
  Activity: 100%
[12]
  Activity: 95%
[13]
  Activity: 96%
[14]
  Activity: 4.3%
[15]
  Activity: 81%
[16]
  Activity: 96%
[17]
  Activity: 88%
[18]
  Activity: 70%
[19]
  Activity: 100%
[20]
  Activity: 91%
[21]
  Activity: 100%
[22]
  Activity: 100%
[23]
  Activity: 93%
[24]
  Activity: 4.8%
[25]
  Activity: 42%
[26]
  Kd: 19 nM
[27]
  Kd: 27 nM
[28]
  IC50: 44.8 nM
Mus musculus
  inhibition: Active

From ChEMBL document CHEMBL5705905, “Pharmacological targeting of kinases MST1 and MST2 augments tissue repair and regeneration” (Sci Transl Med, 2016)
